# SIRT5 inh: sirtuin-5 (human) deacylase inhibition; Q9NXA8; Purified SirT5, succinyl-peptide AMC, trypsin-coupled fluorescence; inhibition, % at 15 µM; actives 1.1% (n = 330,000); in the data active = inhibition above about 15%
# Target sequence (Q9NXA8 whole entry, looked up): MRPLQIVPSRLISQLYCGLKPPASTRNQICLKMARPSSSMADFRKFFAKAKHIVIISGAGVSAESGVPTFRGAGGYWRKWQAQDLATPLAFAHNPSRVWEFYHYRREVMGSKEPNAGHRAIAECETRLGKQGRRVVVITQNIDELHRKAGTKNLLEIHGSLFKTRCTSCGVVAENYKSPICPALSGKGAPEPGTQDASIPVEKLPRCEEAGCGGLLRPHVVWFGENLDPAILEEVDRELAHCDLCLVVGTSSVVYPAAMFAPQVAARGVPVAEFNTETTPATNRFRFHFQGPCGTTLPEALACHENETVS
# PGC1a acetyl inh: modulators of PGC1a acetylation | U2OS PGC1a acetylation, AlphaScreen anti-acetyl-lysine; with virally co-expressed GCN5 acetyltransferase | inhibition, % at 15.6 µM | actives 0.17% (n = 350,000) | AID 651687;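 active = every replicate shows inhibition of at least 40%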;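 also: 0% = neutral control wells and 100% = positive control wells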
# DENV2 CPE rescue: inhibitors of DENV2 cytopathic effect; DENV2-infected cells, cytopathic effect rescue, plate reader; CPE inhibition, % at 9.99 µM; actives 1.7% (n = 350,000); AID 651640; in the data active = CPE inhibition above about 20%, passing the limit was not always enough; tested in BHK-21 cells;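 also: 0% = median of neutral control wells and 100% = median of positive control wells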
# Statin myotox sup: suppressors of simvastatin-induced myotoxicity in C2C12 myotubes; rescue of ATP level, % at 7.49 µM; ATP luminescence, 48 h; scaled: DMSO 0, geranylgeraniol control 100; actives 0.78% (n = 330,000);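 active = mean ATP rescue above about 67%, or every replicate alone reaching that limit, limit read from the data, passing the limit was not always enough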;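 also: myotubes were challenged with 10 µM simvastatin during compound exposure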
# S100A4 MyoIIA: S100A4-myosin IIA interaction inhibition; P26447; S100A4/TAMRA-MyoIIA peptide fluorescence polarization; inhibition, % at 10.7 µM; actives 0.14% (n = 360,000);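 active = mean inhibition of at least 70% across replicates, with every replicate also reaching that level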
# Target sequence (P26447 whole entry, looked up): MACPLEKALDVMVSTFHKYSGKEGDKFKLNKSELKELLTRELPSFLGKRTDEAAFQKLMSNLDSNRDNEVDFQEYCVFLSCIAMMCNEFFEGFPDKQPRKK
#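 Test system: S100A4 monomer protein; Medium: HEPES pH 7.2 with CaCl2, KCl, NaCl, DTT, Triton; Probe or stimulus: TAMRA-labelled myosin IIA heavy-chain peptide probe, 5 nM; Doses: one dose per compound; Times: polarization read 5 min after assay mix addition, stable 5–60 min; Benchmarks: neutral control DMSO, positive control TFP.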
# Active calls of the source: *; u = inconclusive; x = no result shown; ! = not confirmed by another sample. Most compounds without a hit are left out; they make up all but 2.9% or so of the library.
SMILES,SIRT5 inh,PGC1a acetyl inh,DENV2 CPE rescue,Statin myotox sup,S100A4 MyoIIA
C[C@@H]1CN([C@H](C)CO)C(=O)Cc2cc(NS(=O)(=O)c3ccc(Cl)cc3)ccc2O[C@@H]1CN(C)S(C)(=O)=O,-10.3,-9.8,-5.3,-28.0,8.1
COc1ccc(S(=O)(=O)Nc2ccc3c(c2)C(=O)N([C@H](C)CO)C[C@H](C)[C@@H](CN(C)C(=O)Cc2ccccc2)OCCCC[C@@H](C)O3)cc1,1.2,-5.0,10.0,x,19.8
Cc1ccc(S(=O)(=O)N[C@@H]2C=C[C@@H](CC(=O)N3CCC(Cc4ccccc4)CC3)O[C@H]2CO)cc1,2.5,-0.7,10.5,48.9,11.5
Nc1cc(S(=O)(=O)c2ccc(O)c(N)c2)ccc1O,16.1*,x,-0.7,x,7.7
CCCCOCC1CN(CCCC)S(=O)(=O)c2c(cccc2N(C)S(=O)(=O)c2ccc(C)cc2)O1 (centres undefined),x,x,-9.4,x,0.3
C[C@@H]1CN([C@@H](C)CO)C(=O)c2ccccc2-c2ccccc2CO[C@H]1CN(C)C(=O)[C@H](Cc1ccccc1)N(C)C,-4.6,0.6,11.8,x,11.3
C[C@H](CO)N1C[C@H](C)[C@H](CN(C)Cc2ccc(-c3ccccc3)cc2)Oc2ccc(NC(=O)NC3CCCCC3)cc2CC1=O,0.9,-7.5,22.0*,-11.5,-2.9
CCCCCCN1CCN(C2CN(C3CCCCC3)S(=O)(=O)C2)CC1 (centres undefined),38.7*,9.0,7.5,-0.4,1.6
CCN(C[C@@H]1N[C@H](CO)[C@H]1c1ccccc1)C(=O)c1ccncc1,0.9,-0.9,25.7*,-1.0,-4.5
COc1ccc2c3c([nH]c2c1)[C@H](CO)N(Cc1ccccc1Cl)CC31CCN(C(C)=O)CC1,x,-0.2,22.5*,x,x
C[C@H]1CN([C@@H](C)CO)S(=O)(=O)c2ccc(C#Cc3cccc(F)c3)cc2O[C@@H]1CN(C)C(=O)NC1CCCCC1,-2.8,8.7,12.9,8.5,3.7
COc1ccc(NC(=O)Nc2ccc3c(c2)C(=O)N([C@@H](C)CO)C[C@@H](C)[C@H](CN(C)S(=O)(=O)c2ccc(Cl)cc2)OCCCC[C@@H](C)O3)cc1,-2.4,-10.9,36.0*,x,8.3
CCCCCCNC(=O)c1ccc(Br)o1,32.2*,-17.9,9.2,4.3,1.9
C[C@H](CO)N1C[C@H](C)[C@@H](CN(C)S(=O)(=O)c2ccc(F)cc2)Oc2ccc(NC(=O)Nc3ccc4c(c3)OCO4)cc2CC1=O,8.7,-4.4,5.8,-129.6,-8.4
Cn1cccc1C(=O)c1cccc([N+](=O)[O-])c1,17.2*,1.9,1.0,x,-1.1
C[C@@H]1CN([C@H](C)CO)C(=O)Cc2cc(NS(=O)(=O)c3cn(C)cn3)ccc2O[C@H]1CN(C)Cc1ccc2c(c1)OCO2,x,-1.9,-4.7,-6.6,x
COc1c(Cl)cc(Br)c(OC)c1C(=O)NC(=O)Nc1nc(C)cc(C)n1,-2.5,x,32.0*,x,-0.4
C[C@@H]1CCCCO[C@H](CN(C)S(=O)(=O)c2ccc(F)cc2)[C@@H](C)CN([C@H](C)CO)C(=O)c2cc(NC(=O)Nc3cccc4ccccc34)ccc2O1,2.4,1.7,26.2*,20.4,-65.3
CCCN1C[C@H](C)[C@@H](OC)CN(C)C(=O)c2cc(NC(=O)COC)ccc2OC[C@H]1C,x,3.9,x,6.2,x
CC=Cc1ccc2n(c1=O)C[C@@H]1[C@@H](CO)[C@H](C(=O)NCC(F)(F)F)[C@H]2N1C(=O)C1CCC1 (mixture of isomers),-16.6,x,u,-13.5,1.2
CN(c1ccc(O)cc1)c1nc(O)c(C2=c3ccccc3=NC2=O)s1,19.9*,-5.3,-4.5,x,-1.4
CCOC(=O)c1c(NC(=O)CSc2nc3c(c(=O)n(C)c(=O)n3C)n2C(C)C)sc(C)c1C,x,3.4,x,2.8,x
CCCNC(=O)N1CC2(C1)[C@H](c1ccccc1)[C@@H](CO)N2Cc1ccc(Cl)cc1,-2.3,-14.2,0.7,x,-1.4
O=C(C[C@H]1C[C@H]2c3cc(NS(=O)(=O)c4ccc(F)cc4)ccc3O[C@H]2[C@H](CO)O1)NCC1CC1,x,2.9,-3.4,-5.2,x
O=C(CCN1CCCCC1)N[C@H]1C=C[C@@H](CC(=O)N2CCC(Cc3ccccc3)CC2)O[C@@H]1CO,0.6,8.4,-0.8,3.8,0.3
SMILES,SIRT5 inh,PGC1a acetyl inh,DENV2 CPE rescue,Statin myotox sup,S100A4 MyoIIA
C[C@@H]1CN([C@H](C)CO)C(=O)c2cc(C#Cc3ccc(F)cc3)cnc2O[C@@H]1CN(C)C(=O)c1ccccc1F,-0.8,17.6,45.0*,22.5,-28.0
C[C@@H]1CN([C@@H](C)CO)C(=O)c2cc(NC(=O)Cc3ccccc3)ccc2O[C@@H]1CN(C)C(=O)Nc1ccc(F)cc1,0.4,-5.4,18.1,0.7,9.9
O=C(Nc1ccnn1C1CCN(Cc2ccc(Cl)cc2)CC1)C1CCCC1,-2.6,-10.5,-4.5,x,2.5
CC(=O)Nc1ccc(C(=O)Nc2nc(-c3ccccn3)cs2)cc1,5.0,5.0,1.6,x,-12.5
O=C(Cc1ccc(S(=O)(=O)N2CCOCC2)s1)NCC(=O)Nc1ccccc1Br,0.6,-4.7,126.3*,10.1,-8.1
Cc1ccc(OC(=O)N(C)C[C@H]2OCc3ccccc3-c3ccccc3C(=O)N([C@H](C)CO)C[C@H]2C)cc1,-2.1,-2.1,-11.4,17.2,-3.2
O=C(O)C(c1ccccc1)N1C(=O)c2ccccc2C1=O (centres undefined),-4.7,1.6,0.4,5.6,0.5
C[C@H](CO)N1C[C@H](C)[C@@H](CN(C)C(=O)C2CCOCC2)Oc2ncc(C3=CCCCC3)cc2C1=O,-0.6,-7.1,45.3*,23.1,11.4
COc1cc(/C=C2/C(C)=C(C#N)c3nc(N)c(C#N)c(C)c32)ccc1OCC(=O)O,8.7,x,-2.7,x,-25.1
CCC(CC)C(=O)NC12CC3CC(CC(C3)C1)C2,x,3.6,x,89.4*,x
O=C(C[C@H]1C=C[C@@H](NS(=O)(=O)c2ccc(F)cc2)[C@H](CO)O1)N1CCC(Cc2ccccc2)CC1,5.7,-13.6,-0.8,14.9,-8.7
Cc1cccc(-c2ccc([C@@H]3[C@@H](CO)N4CCCCN(S(=O)(=O)c5ccccc5C)C[C@@H]34)cc2)c1,-0.5,-8.3,0.9,x,0.3
CC(C)(C)[S@@](=O)N1Cc2cc(C(=O)NCCN3CCCCC3)nc(-c3cccc(-c4ccc(C#N)cc4)c3)c2[C@H]1CCO,6.7,-28.0,-0.6,-5.8,-7.2
CCCC(=O)Nc1ccc2c(c1)C(=O)N(C)C[C@@H](OC)[C@@H](C)CN(CC1CCCC1)[C@@H](C)CO2,-1.4,1.6,-5.3,11.8,-1.7
O=C1COc2cc(ccc2[N+](=O)[O-])Oc2ccc(cc2Cl)C(=O)CCCCO1,17.6*,6.6,9.2,0.5,1.0
COCC(=O)N(C)C[C@H]1Oc2ncc(Br)cc2C(=O)N([C@@H](C)CO)C[C@H]1C,16.7*!,0.4,-2.1,-1.3,3.2

# High-throughput results from PubChem BioAssay.
